Reference: the M2OR odorant receptor database
Substitutions are numbered along the chain they refer to.

Experiments:
Settings in all cases: stereoisomer not certain
OR2A1 T73A R74C S168C = test system: T1, OR2A1 T73A R74C S168C
T1 sequence (whole entry): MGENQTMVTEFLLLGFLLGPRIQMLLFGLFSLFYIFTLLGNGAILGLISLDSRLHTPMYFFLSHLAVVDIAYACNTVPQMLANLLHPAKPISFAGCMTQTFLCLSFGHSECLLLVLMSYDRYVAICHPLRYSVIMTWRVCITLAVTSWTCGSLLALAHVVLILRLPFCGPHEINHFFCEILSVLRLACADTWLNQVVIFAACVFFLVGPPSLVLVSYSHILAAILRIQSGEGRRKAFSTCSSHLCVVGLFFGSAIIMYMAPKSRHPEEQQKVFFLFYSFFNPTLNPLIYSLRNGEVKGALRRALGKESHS
Procedure, shortened: (§1)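 Values were gathered from published papers (main text and supplementary material), with extra details requested from the original authors when needed, and checked for typos and inconsistencies. Each receptor–molecule pair is called responsive (active) if the original authors judged the measured signal statistically different from baseline, and non-responsive (inactive) otherwise. Assay methods varied by source, often transient mammalian cell-line luciferase assays. Recorded details include cell line, G-protein, co-transfected protein and tags.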

OR2A12 (Homo sapiens) = biological target: T2, OR2A12 (Homo sapiens) (UniProt Q8NGT7)
T2 sequence (whole entry): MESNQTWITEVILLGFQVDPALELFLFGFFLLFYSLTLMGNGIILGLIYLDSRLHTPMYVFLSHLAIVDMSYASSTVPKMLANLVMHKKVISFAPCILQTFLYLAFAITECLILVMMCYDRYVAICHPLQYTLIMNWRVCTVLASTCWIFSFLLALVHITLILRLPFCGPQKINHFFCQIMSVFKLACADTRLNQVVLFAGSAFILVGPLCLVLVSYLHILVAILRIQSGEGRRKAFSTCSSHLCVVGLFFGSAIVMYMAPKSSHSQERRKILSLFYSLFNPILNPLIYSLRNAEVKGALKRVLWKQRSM
Procedure, shortened: as §1

OR2A14 (Homo sapiens) = biological target: T3, OR2A14 (Homo sapiens) (UniProt Q96R47)
T3 sequence (whole entry): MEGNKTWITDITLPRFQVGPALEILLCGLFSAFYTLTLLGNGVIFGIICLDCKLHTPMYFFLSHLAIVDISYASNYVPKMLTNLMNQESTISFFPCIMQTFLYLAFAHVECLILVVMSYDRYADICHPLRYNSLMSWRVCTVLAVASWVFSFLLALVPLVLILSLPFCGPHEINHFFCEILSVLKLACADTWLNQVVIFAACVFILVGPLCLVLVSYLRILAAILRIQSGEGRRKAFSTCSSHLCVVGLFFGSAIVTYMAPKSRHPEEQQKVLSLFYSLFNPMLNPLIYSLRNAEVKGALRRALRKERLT
Procedure, shortened: as §1

OR2A2 (Homo sapiens) = biological target: T4, OR2A2 (Homo sapiens) (UniProt Q6IF42)
T4 sequence (whole entry): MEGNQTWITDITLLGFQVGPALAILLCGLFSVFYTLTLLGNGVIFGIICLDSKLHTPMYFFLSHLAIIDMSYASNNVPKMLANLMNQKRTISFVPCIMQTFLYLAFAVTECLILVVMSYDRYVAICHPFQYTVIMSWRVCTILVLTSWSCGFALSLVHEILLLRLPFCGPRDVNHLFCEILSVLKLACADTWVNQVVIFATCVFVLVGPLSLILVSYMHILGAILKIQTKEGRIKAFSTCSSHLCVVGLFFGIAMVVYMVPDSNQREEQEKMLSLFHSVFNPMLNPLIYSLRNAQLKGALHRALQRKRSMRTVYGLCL
Procedure, shortened: as §1

OR2A25 (Homo sapiens) = biological target: T5, OR2A25 (Homo sapiens) (UniProt A4D2G3)
T5 sequence (whole entry): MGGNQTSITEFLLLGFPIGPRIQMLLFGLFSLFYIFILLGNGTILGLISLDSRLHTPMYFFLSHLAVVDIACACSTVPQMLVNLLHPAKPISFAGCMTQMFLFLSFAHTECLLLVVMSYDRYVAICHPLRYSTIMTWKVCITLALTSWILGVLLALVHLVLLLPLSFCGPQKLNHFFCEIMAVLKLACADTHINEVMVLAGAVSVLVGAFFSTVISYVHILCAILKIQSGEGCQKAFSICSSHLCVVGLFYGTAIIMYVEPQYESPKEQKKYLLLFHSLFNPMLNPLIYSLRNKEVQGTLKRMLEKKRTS
Procedure, shortened: as §1

OR2A2 = test system: T6, OR2A2
T6 sequence (whole entry): T4 sequence (whole entry) with F280L
Procedure, shortened: as §1

OR2A4 (Homo sapiens) = biological target: T7, OR2A4 (Homo sapiens) (UniProt O95047)
T7 sequence (whole entry): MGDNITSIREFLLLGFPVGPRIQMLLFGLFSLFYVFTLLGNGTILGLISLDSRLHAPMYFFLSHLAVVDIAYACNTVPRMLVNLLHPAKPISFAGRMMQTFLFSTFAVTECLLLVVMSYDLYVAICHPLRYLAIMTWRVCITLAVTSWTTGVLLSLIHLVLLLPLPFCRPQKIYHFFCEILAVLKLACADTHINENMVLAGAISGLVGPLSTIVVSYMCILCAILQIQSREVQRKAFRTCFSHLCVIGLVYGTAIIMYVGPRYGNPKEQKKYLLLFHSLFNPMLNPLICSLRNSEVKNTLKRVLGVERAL
Procedure, shortened: as §1

OR2A5 (Homo sapiens) = biological target: T8, OR2A5 (Homo sapiens) (UniProt Q96R48)
T8 sequence (whole entry): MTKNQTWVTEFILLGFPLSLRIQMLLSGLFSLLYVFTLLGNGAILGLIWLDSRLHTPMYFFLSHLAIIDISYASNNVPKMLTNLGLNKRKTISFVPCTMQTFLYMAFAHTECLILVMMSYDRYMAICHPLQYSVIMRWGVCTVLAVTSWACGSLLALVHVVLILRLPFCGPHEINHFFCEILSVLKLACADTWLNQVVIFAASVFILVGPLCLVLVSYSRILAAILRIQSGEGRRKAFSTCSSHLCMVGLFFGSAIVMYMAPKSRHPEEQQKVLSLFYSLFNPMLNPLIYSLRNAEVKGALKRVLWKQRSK
Procedure, shortened: as §1

OR2A5 I126V A202S A255T = test system: T9, OR2A5 I126V A202S A255T
T9 sequence (whole entry): T8 sequence (whole entry) with I126V, A202S, A255T
Procedure, shortened: as §1

OR2A7 (Homo sapiens) = biological target: T10, OR2A7 (Homo sapiens) (UniProt Q96R45)
T10 sequence (whole entry): T7 sequence (whole entry) with R9T, R238C, V250F
Procedure, shortened: as §1

OR2A7 = test system: T11, OR2A7
T11 sequence (whole entry): T7 sequence (whole entry) with R238C, V250F
Procedure, shortened: as §1

OR2AE1 (Homo sapiens) = biological target: T12, OR2AE1 (Homo sapiens) (UniProt Q8NHA4)
T12 sequence (whole entry): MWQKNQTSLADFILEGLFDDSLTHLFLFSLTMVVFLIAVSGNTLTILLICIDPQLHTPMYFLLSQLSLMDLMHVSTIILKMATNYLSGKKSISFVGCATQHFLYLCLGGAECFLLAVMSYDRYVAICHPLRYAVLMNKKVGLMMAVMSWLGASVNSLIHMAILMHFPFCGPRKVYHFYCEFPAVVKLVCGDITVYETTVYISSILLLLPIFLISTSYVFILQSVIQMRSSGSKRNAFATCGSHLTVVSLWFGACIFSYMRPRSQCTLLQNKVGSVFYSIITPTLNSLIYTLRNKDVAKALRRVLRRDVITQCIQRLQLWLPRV
Procedure, shortened: as §1

OR2AG1 (Homo sapiens) = biological target: T13, OR2AG1 (Homo sapiens) (UniProt Q9H205)
T13 sequence (whole entry): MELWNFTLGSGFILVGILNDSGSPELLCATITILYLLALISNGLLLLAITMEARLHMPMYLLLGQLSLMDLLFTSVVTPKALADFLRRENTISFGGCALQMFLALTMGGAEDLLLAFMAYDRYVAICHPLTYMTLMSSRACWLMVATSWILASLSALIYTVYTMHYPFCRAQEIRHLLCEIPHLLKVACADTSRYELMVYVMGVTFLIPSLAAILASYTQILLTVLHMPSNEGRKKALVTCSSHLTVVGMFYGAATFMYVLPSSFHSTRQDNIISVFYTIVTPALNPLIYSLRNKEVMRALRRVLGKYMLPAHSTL
Procedure, shortened: as §1

OR2AG2 (Homo sapiens) = biological target: T14, OR2AG2 (Homo sapiens) (UniProt A6NM03)
T14 sequence (whole entry): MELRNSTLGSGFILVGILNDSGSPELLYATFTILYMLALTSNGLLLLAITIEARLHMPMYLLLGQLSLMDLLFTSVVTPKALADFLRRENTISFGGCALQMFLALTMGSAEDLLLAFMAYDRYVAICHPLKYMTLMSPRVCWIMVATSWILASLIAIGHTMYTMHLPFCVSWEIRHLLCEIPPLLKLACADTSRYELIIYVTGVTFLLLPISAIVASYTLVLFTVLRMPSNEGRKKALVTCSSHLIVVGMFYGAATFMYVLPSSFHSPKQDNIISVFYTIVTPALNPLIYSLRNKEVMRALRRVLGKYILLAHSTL
Procedure, shortened: as §1

OR2AK2 (Homo sapiens) = biological target: T15, OR2AK2 (Homo sapiens) (UniProt Q8NG84)
T15 sequence (whole entry): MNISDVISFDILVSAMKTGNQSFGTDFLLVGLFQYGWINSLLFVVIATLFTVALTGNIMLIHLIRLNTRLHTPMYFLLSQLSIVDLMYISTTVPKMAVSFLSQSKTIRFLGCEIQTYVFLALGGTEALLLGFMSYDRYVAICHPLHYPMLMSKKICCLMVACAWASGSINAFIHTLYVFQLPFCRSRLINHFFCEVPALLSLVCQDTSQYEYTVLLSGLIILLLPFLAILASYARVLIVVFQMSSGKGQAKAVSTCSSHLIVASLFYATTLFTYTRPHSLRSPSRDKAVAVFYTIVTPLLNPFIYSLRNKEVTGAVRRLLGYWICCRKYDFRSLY
Procedure, shortened: as §1

OR2AP1 (Homo sapiens) = biological target: T16, OR2AP1 (Homo sapiens) (UniProt Q8NGE2)
T16 sequence (whole entry): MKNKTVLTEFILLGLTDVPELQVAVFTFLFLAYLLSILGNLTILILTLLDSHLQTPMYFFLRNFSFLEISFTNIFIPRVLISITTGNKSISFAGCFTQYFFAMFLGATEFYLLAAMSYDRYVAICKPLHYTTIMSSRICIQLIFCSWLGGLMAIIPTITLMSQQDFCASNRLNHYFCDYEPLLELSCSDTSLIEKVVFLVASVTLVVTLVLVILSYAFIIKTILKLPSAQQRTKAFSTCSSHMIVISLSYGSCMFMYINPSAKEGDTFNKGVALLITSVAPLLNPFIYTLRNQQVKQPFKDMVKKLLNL
Procedure, shortened: as §1

OR2AT4 (Homo sapiens) = biological target: T17, OR2AT4 (Homo sapiens) (UniProt A6NND4)
T17 sequence (whole entry): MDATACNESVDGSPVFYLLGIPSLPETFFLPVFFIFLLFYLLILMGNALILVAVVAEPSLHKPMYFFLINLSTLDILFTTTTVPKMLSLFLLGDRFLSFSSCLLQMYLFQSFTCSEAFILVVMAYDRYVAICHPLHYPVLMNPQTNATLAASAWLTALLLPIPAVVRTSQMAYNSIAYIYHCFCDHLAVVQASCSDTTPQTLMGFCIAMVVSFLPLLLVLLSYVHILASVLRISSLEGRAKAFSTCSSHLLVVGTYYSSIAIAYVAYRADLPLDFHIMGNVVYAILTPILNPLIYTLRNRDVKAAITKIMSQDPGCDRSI
Procedure, shortened: as §1

OR2B11 (Homo sapiens) = biological target: T18, OR2B11 (Homo sapiens) (UniProt Q5JQS5)
T18 sequence (whole entry): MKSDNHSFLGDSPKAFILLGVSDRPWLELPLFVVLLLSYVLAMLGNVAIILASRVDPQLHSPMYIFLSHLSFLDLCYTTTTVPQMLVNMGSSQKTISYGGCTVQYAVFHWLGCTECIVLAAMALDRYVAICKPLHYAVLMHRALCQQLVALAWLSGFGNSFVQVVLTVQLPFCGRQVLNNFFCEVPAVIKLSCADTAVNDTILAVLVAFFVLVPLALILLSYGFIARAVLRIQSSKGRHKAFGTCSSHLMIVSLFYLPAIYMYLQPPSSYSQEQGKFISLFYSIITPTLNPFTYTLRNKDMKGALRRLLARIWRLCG
Procedure, shortened: as §1

OR2B2 (Homo sapiens) = biological target: T19, OR2B2 (Homo sapiens) (UniProt Q9GZK3)
T19 sequence (whole entry): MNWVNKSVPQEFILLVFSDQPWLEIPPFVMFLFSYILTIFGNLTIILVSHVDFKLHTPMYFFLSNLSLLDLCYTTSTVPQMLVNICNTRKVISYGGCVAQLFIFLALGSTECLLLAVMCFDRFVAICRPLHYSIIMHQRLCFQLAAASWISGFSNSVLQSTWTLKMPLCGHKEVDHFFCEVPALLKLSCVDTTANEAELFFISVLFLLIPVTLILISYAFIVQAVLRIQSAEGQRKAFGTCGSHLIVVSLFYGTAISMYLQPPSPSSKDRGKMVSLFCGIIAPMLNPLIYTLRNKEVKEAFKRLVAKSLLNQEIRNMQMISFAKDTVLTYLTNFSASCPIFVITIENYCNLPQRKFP
Procedure, shortened: as §1

Measured: odorant receptor agonist call

CCCC(S)CCOC(C)=O (centres undefined)
inactive: all assays above

CC(=O)O
inactive: OR2A7 (Homo sapiens)

CC1=NC(C)C(C)S1 (centres undefined)
inactive: all assays above
